Assay outcomes deposited in PubChem BioAssay by Broad Institute.
This is a sample that favours compounds with a hit; in the whole collection about 3.1% have one here.
Cneo AK release: causes C. neoformans cell lysis; adenylate kinase release luminescence, 4 h; normalised: neutral wells 0, clomiphene wells 100; AID 651654; 0.2% of 360,000 active; lysis activity, % at 15 µM;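 active = mean lysis activity across replicates of at least 80%, whatever share of replicates individually reach that level; inactive = mean lysis activity below 80%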
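Test system: log-phase Cryptococcus neoformans yeast cells. Input: 5 × 10^6 yeast cells/mL. Medium: fresh YPD growth medium. Doses: single dose. Incubation: static 4 h at 37 °C with compound, 1 h detection. Measured by: luminescent adenylate kinase detection reagent. Read-out: signal increase indicating cell lysis. Benchmarks: Clomiphene.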
E-sel inducer: induces E-selectin expression in human endothelial cells; P16581; HUVEC E-selectin immunofluorescence imaging; normalized: neutral wells 0, TNF-alpha wells 100; activation, % at 7.58 µM; 0.37% of 260,000 active; AID 686992;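 active = mean E-selectin-positive cell signal at least 10% of the positive control, reached in at least 60% of replicates, without over 20% cell loss; inconclusive = no rule given, readout overlaps actives, possibly toxicity-flagged; inactive = the rest, including those meeting only one limit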
Target sequence (P16581 whole entry, looked up): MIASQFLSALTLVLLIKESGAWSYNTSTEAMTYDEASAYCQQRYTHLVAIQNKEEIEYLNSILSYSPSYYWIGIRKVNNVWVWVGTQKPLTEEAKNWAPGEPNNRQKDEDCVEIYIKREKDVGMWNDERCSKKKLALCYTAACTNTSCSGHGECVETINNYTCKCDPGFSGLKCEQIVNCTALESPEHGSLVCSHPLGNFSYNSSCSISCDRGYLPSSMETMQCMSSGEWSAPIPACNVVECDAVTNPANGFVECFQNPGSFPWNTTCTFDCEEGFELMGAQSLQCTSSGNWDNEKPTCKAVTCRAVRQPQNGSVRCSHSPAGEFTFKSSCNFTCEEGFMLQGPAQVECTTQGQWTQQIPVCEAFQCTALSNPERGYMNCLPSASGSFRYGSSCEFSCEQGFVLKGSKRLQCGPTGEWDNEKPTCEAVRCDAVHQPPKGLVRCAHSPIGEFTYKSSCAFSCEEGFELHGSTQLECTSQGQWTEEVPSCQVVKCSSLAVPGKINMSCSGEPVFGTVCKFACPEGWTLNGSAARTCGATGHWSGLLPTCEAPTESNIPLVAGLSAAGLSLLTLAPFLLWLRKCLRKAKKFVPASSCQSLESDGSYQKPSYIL
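Read-out: % PE-positive cells | Test system: HUVEC | Doses: One compound dose added by pin transfer | Buffer or medium: EGM-2 over gelatin coat | Signal: Immunofluorescence imaging | Benchmarks: TNF-alpha, DMSO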
miR-122 sensor: blocks miR-122 activity in Huh7 sensor cells. Huh7 miR-122 Renilla luciferase sensor, 48 h; neutral wells = 0, positive control = 100. 0.3% of 340,000 active. activation (reporter increase), % at 12.5 µM;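 active = mean replicate activation score at least 90 and every replicate individually at or above 90; inconclusive = only one of the two criteria met; inactive = neither criterion met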;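 note: higher luciferase means less miR-122 activity so hits act as miR-122 inhibitors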
rRNA inh HTS: inhibitors of bacterial rRNA selective over humanized ribosomes | E. coli WT GFP vs humanized-ribosome RFP mutants, fluorescence, 24 h; stronger effect = lower value; DMSO median 0, no signal -100 | GFP signal change (wild-type ribosome), % (concentration not given with the values) | 1.6% of 350,000 active | AID 720706;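 active = significant combined selectivity score with lowered wild-type GFP, culture density cut under 30%, mutant RFP and density less affected; inactive = any of these conditions unmet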
DENV2 CPE: inhibitors of DENV2 cytopathic effect. CPE inhibition, % at 9.99 µM. DENV2-infected cells, cytopathic effect rescue, plate reader. 1.7% of 350,000 active; in the data active = CPE inhibition above about 20%, passing the limit was not always enough; inconclusive = no clear call, values can overlap the other calls; tested in BHK-21 cells;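 note: 0% = median of neutral control wells and 100% = median of positive control wells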
Numbers without * were called inactive; ! = not active in a repeat; [ ] = another dose, or the depositor's remark.

For O=C(c1ccc2c(c1)OCO2)N1CC(=O)N2[C@H](CO)[C@H](c3ccc(-c4ccccc4)cc3)[C@@H]2C1 the results were E-sel inducer 1, rRNA inh HTS 4 and DENV2 CPE 49*.
Cc1cc(=O)oc2c(C)c(OC(C)C(=O)NC(Cc3c[nH]c4ccc(O)cc34)C(=O)O)ccc12 (stereo not drawn) was read as Cneo AK release -2, miR-122 sensor -5, rRNA inh HTS 2 and DENV2 CPE 77*.
For CC(=O)N1C[C@@H]2C(c3ccccc3)[C@@H](C1)N2CC(F)(F)F (stereo partly drawn) the results were rRNA inh HTS -1.
Screening O=C1Nc2ccccc2C1Cc1ccccn1 (stereo not drawn) returned E-sel inducer 48*, rRNA inh HTS 22 and DENV2 CPE -2.
CN(CCCOc1ccccc1Br)Cc1ccccc1 was read as miR-122 sensor 2, rRNA inh HTS -13 and DENV2 CPE -5.
COc1ccccc1CCNC(=O)c1cc(COc2cccc(C(F)(F)F)c2)on1 was read as Cneo AK release 4, miR-122 sensor 4, rRNA inh HTS -34* and DENV2 CPE -1.
C[C@H](CO)N1C[C@H](C)[C@@H](CN(C)C(=O)NC2CCCCC2)Oc2ccc(NC(=O)Nc3ccccc3)cc2CC1=O was read as Cneo AK release 48, E-sel inducer 0, miR-122 sensor 1[16.7 µM], rRNA inh HTS 1 and DENV2 CPE 46*.
Screening Cc1ccc(-c2nnn(CC(=O)N(Cc3ccco3)C(C(=O)NC3CCCC3)c3cccs3)n2)o1 (stereo not drawn) returned Cneo AK release 3 and miR-122 sensor 79.
For COc1ccc(C(=O)NNC(=S)NC(=O)c2cccc([N+](=O)[O-])c2)cc1 the results were Cneo AK release -5, E-sel inducer 8, miR-122 sensor -4, rRNA inh HTS -26* and DENV2 CPE -4.
CC(=C/c1ccccc1)/C=N/Nc1nc(N2CCCCC2)nc(N2CCCCC2)n1 was read as Cneo AK release -1, E-sel inducer 1, miR-122 sensor 5, rRNA inh HTS 9 and DENV2 CPE 64*.
For CCCNC(=O)C[C@@H]1C[C@@H]2c3cc(NC(=O)Cc4ccncc4)ccc3O[C@@H]2[C@H](CO)O1 the results were Cneo AK release -4, E-sel inducer 0, miR-122 sensor 5[16.7 µM], rRNA inh HTS 3 and DENV2 CPE 3.
Screening CC(C)(O)c1ccc2c(c1)CCC1C(C)(C(=O)O)CCCC21C (stereo not drawn) returned Cneo AK release 3, miR-122 sensor -4, rRNA inh HTS 2 and DENV2 CPE -8.
CN(C)S(=O)(=O)c1cccc(NC(=O)c2n[nH]c(=O)c3ccccc23)c1 was read as E-sel inducer 5, rRNA inh HTS -26* and DENV2 CPE 0.
COCC(=O)NC[C@@H]1[C@H](c2ccc(C3=CCCC3)cc2)[C@H](CO)N1C(=O)C1CC1 was read as Cneo AK release 4, E-sel inducer 0, miR-122 sensor -50[16.7 µM], rRNA inh HTS 0 and DENV2 CPE -5.
`CN(C)CC(=O)N1CC2(C1)[C@H](c1ccccc1)[C@H](CO)N2Cc1ccccc1F` gave E-sel inducer 0, rRNA inh HTS 1 and DENV2 CPE -11.
Screening C[C@H]1CN([C@@H](C)CO)C(=O)Cc2cc(NC(=O)C3CCCCC3)ccc2O[C@H]1CN(C)C(=O)NC1CCCCC1 returned Cneo AK release -1, E-sel inducer 307*, miR-122 sensor 2[16.7 µM], rRNA inh HTS 0 and DENV2 CPE -5.
`NS(=O)(=O)c1cccc(NC(=O)c2cccc(-c3ccc(O)cc3)c2)c1` gave Cneo AK release -5, miR-122 sensor 6, rRNA inh HTS -26* and DENV2 CPE -1.
CO[C@H]1CN(C)C(=O)c2ccc(NC(=O)c3ccc(F)cc3)cc2OC[C@H](C)N(C(C)=O)C[C@H]1C was read as E-sel inducer 0 and rRNA inh HTS 0.
`CN(C)CC(=O)N1[C@@H](C#N)[C@H](c2ccc(C#CC3CCCC3)cc2)[C@@H]1CO` gave Cneo AK release 7, E-sel inducer 0, rRNA inh HTS 0 and DENV2 CPE 23*.
For COc1ccc(NC(=O)N(C)C[C@@H]2Oc3ncc(C#CCC(C)C)cc3C(=O)N([C@@H](C)CO)C[C@H]2C)cc1 the results were E-sel inducer 0, rRNA inh HTS -5 and DENV2 CPE -5.
C[C@@H]1CCCCO[C@@H](CN(C)C(=O)Nc2ccccc2)[C@@H](C)CN([C@@H](C)CO)C(=O)c2cc(NS(=O)(=O)c3ccc(F)cc3)ccc2O1 was read as E-sel inducer 0, rRNA inh HTS -2 and DENV2 CPE 1.
`c1ccc(-n2c(SCc3ccncc3)nnc2-c2ccco2)cc1` gave Cneo AK release 4 and miR-122 sensor -6.
`Cc1nn(-c2cc(C(F)(F)F)ccc2Cl)c2nc(C(Cl)(Cl)Cl)[nH]c(=O)c12` gave E-sel inducer 12, miR-122 sensor 0, rRNA inh HTS -15* and DENV2 CPE -1.
`COc1ccc(S(=O)(=O)N(C)C[C@H]2Oc3ccc(NS(=O)(=O)c4c(C)noc4C)cc3C(=O)N([C@@H](C)CO)C[C@H]2C)cc1` gave Cneo AK release 49, E-sel inducer 404*, miR-122 sensor 3[16.7 µM], rRNA inh HTS -5 and DENV2 CPE 14.
O=C(Nc1ccccc1)N1C[C@@H]2N[C@H](C1)[C@@H]2c1ccc(/C=C/c2ccccc2)cc1 was read as E-sel inducer 0, rRNA inh HTS -25* and DENV2 CPE -2.
For COc1ccc2c3c(n(C)c2c1)[C@H](CO)N(C(=O)CN1CCOCC1)CC31CCN(C(=O)CC2CC2)CC1 the results were rRNA inh HTS -3.
